Test results: ChEMBL document CHEMBL5126630, “Optimization of the Prodrug Moiety of Remdesivir to Improve Lung Exposure/Selectivity and Enhance Anti-SARS-CoV-2 Activity” (J Med Chem, 2022)
Activity calls are given as the source filed them. The rule behind the calls is not given here.

Legend:
[1] = Stability in hamster plasma assessed as half life; format: ADME, cell-free, Cricetulus griseus; details: chinese hamster
[2] = Stability in human plasma assessed as half life; format: ADME, cell-free
[3] = Stability in human microsomes assessed as half life; format: ADME, Microsome
[4] = Stability in hamster microsomes assessed as half life; format: ADME, Cricetulus griseus, Microsome; details: chinese hamster
SARS-CoV-2 [5] = experiment: Antiviral activity against SARS-CoV-2 beta B.1.351 infected in African green monkey Vero E6 cells assessed as protection against virus-induced cytopathic effect incubated for 2 days by CellTiter-Glo assay; format: functional, organism-based; details: Severe acute respiratory syndrome coronavirus 2, beta B.1.351, Vero 76, 48 h
[6] = Drug metabolism in hamster blood assessed as NTP metabolite formation at 10 mg/kg, iv measured upto 24 hrs by LC-MS/MS analysis; format: ADME, organism-based, Cricetulus griseus; details: chinese hamster, in vivo
Summary of the method: (§1)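 Female catheterized hamsters were dosed 10 mg/kg iv at 2 mg/mL; remdesivir was in 15% cyclodextrin at pH 3–3.5 and the prodrug in cyclodextrin or albumin. Two per group were sacrificed at 0.5–24 h. Tissues were homogenized in 70% methanol with internal standard. NTP was measured by ion-pairing LC-MS/MS (dimethylhexylamine/ammonium formate mobile phase), negative-ion MRM, against 10-point 5–5000 ng/mL standards. Exposure was reported as AUC.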

SARS-CoV-2 [7] = experiment: Antiviral activity against SARS-CoV-2 delta B.1.617.2 infected in African green monkey Vero E6 cells assessed as protection against virus-induced cytopathic effect incubated for 2 days by CellTiter-Glo assay; format: functional, organism-based; details: Severe acute respiratory syndrome coronavirus 2, delta B.1.617.2, Vero 76, 48 h
[8] = Drug accumulation in hamster liver at 10 mg/kg, iv measured upto 24 hrs by LC-MS/MS analysis; format: ADME, organism-based, Cricetulus griseus; details: chinese hamster, in vivo
Summary of the method: (§2)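 Catheterized female hamsters received 10 mg/kg iv at 2 mg/mL. The remdesivir vehicle was 15% cyclodextrin at pH 3–3.5; the test prodrug was given in cyclodextrin or albumin formulation. Two animals per group were sacrificed at 0.5, 1, 4, 7 and 24 h. Tissues were homogenized in 5-fold 70% methanol with internal standard and supernatants analysed by LC-MS against 5–5000 ng/mL standard curves.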

SARS-CoV-2 [9] = experiment: Antiviral activity against SARS-CoV-2 infected in African green monkey Vero E6 cells assessed as reduction in viral titer incubated for 2 days by CellTiter-Glo assay; format: functional, organism-based; details: Severe acute respiratory syndrome coronavirus 2; Vero 76; time 2.0 day
SARS-CoV-2 [10] = experiment: Antiviral activity against SARS-CoV-2 alpha B.1.1.7 infected in African green monkey Vero E6 cells assessed as protection against virus-induced cytopathic effect incubated for 2 days by CellTiter-Glo assay; format: functional, organism-based; details: Severe acute respiratory syndrome coronavirus 2, alpha B.1.1.7, Vero 76, 48 h
[11] = Drug metabolism in hamster lymph node assessed as NTP metabolite formation at 10 mg/kg, iv measured upto 24 hrs by LC-MS/MS analysis; format: ADME, organism-based, Cricetulus griseus; details: chinese hamster, in vivo; summary of the method: as §1
[12] = Drug metabolism in hamster spleen assessed as NTP metabolite formation at 10 mg/kg, iv measured upto 24 hrs by LC-MS/MS analysis; format: ADME, organism-based, Cricetulus griseus; details: chinese hamster, in vivo; summary of the method: as §1
[13] = Drug metabolism in hamster lung assessed as NTP metabolite formation at 10 mg/kg, iv measured upto 24 hrs by LC-MS/MS analysis; format: ADME, organism-based, Cricetulus griseus; details: chinese hamster, in vivo; summary of the method: as §1
[14] = Prodrug activation in human Calu-3 cells assessed as ALA release at 10 uM measured upto 12 hrs by LC-MS analysis; format: cell-based; details: calu-3, 12 h
Summary of the method: (§3)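 Calu-3 cells (1–5 × 10^5/well) were cultured 12 h, then exposed to 10 μM drug at 37 °C for 2, 6 and 12 h (n = 3). Cells were detached with trypsin-EDTA, pelleted and washed three times with ice-cold PBS. Drug was extracted overnight at −20 °C in ice-cold 70% methanol, and supernatants were analysed by LC-MS.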

[15] = Prodrug activation in human Calu-3 cells assessed as NTP release at 10 uM measured upto 12 hrs by LC-MS analysis; format: cell-based; details: calu-3, 12 h; summary of the method: as §3
Vero 76 = experiment: Cytotoxicity against African green monkey Vero E6 cells at 10 uM; format: toxicity, cell-based; details: chlorocebus sabaeus, vero 76, 10 µM
[16] = Prodrug activation in human Calu-3 cells assessed as NUC release at 10 uM measured upto 12 hrs by LC-MS analysis; format: cell-based; details: calu-3, 12 h; summary of the method: as §3
SARS-CoV-2 [17] = experiment: Antiviral activity against SARS-CoV-2 gamma P.1 infected in African green monkey Vero E6 cells assessed as protection against virus-induced cytopathic effect incubated for 2 days by CellTiter-Glo assay; format: functional, organism-based; details: Severe acute respiratory syndrome coronavirus 2, gamma P.1, Vero 76, 48 h
[18] = Drug accumulation in hamster kidney at 10 mg/kg, iv measured upto 24 hrs by LC-MS/MS analysis; format: ADME, organism-based, Cricetulus griseus; details: chinese hamster, in vivo; summary of the method: as §2
SARS-CoV-2 [19] = experiment: Antiviral activity against SARS-CoV-2 infected in African green monkey Vero E6 cells assessed as protection against virus-induced cytopathic effect incubated for 2 days by CellTiter-Glo assay; format: functional, organism-based; details: Severe acute respiratory syndrome coronavirus 2, Vero 76, 48 h
[20] = Stability in mouse microsomes assessed as half life; format: ADME, Microsome
[21] = Stability in mouse plasma assessed as half life; format: ADME, cell-free

SMILES: CCCCCCCCCCCCOC(=O)[C@H](C)NP(=O)(OC[C@H]1O[C@@](C#N)(c2ccc3c(N)ncnn23)[C@H](O)[C@@H]1O)Oc1cccc2ccccc12 (stereo not given in full)
- half-life [1]: 158 min
- half-life [2]: 154 min
- half-life [3]: 6.11 min
- half-life [4]: 3.49 min

SMILES: CCC(CC)COC(=O)[C@H](C)N[P@](=O)(OC[C@H]1O[C@@](C#N)(c2ccc3c(N)ncnn23)[C@H](O)[C@@H]1O)Oc1ccccc1 [REMDESIVIR]
- half-life [1]: 54.5 min
- EC50 (SARS-CoV-2 [5]): 32 µM
- half-life [2]: 40.7 min
- Drug metabolism [6]: Metabolite_Detected
- half-life [3]: 0.86 min
- EC50 (SARS-CoV-2 [7]): 9.2 µM
- Drug uptake [8]: 80%
- Activity (SARS-CoV-2 [9]): Active
- EC50 (SARS-CoV-2 [10]): 4.7 µM
- Drug metabolism [11]: Metabolite_Detected
- Drug metabolism [12]: Metabolite_Detected
- Drug metabolism [13]: Metabolite_Detected
- Drug metabolism [14]: Metabolite_Detected
- half-life [4]: 0.48 min
- Drug metabolism [15]: Metabolite_Detected
- Activity (Vero 76): Non-Toxic
- Drug metabolism [16]: Metabolite_Detected
- EC50 (SARS-CoV-2 [17]): 3.7 µM
- Drug uptake [18]: 80%
- EC50 (SARS-CoV-2 [19]): 3.3 µM

SMILES: CCCCC/C=C\C/C=C\CCCCCCCCOC(=O)[C@H](C)NP(=O)(OC[C@H]1O[C@@](C#N)(c2ccc3c(N)ncnn23)[C@H](O)[C@@H]1O)Oc1ccccc1 (stereo not given in full)
- half-life [1]: 128 min
- EC50 (SARS-CoV-2 [5]): 15.9 µM
- half-life [2]: 192 min
- half-life [20]: 8.65 min
- Drug metabolism [6]: Metabolite_Detected
- half-life [3]: 8.33 min
- EC50 (SARS-CoV-2 [7]): 5.6 µM
- Drug uptake [8]: 80%
- Activity (SARS-CoV-2 [9]): Active
- EC50 (SARS-CoV-2 [10]): 2.5 µM
- Drug metabolism [11]: Metabolite_Detected
- Drug metabolism [12]: Metabolite_Detected
- half-life [21]: 1.03 min
- Drug metabolism [13]: Metabolite_Detected
- Drug metabolism [14]: Metabolite_Detected
- half-life [4]: 16.2 min
- Drug metabolism [15]: Metabolite_Detected
- Activity (Vero 76): Non-Toxic
- Drug metabolism [16]: Metabolite_Detected
- EC50 (SARS-CoV-2 [17]): 1.7 µM
- Drug uptake [18]: 80%
- EC50 (SARS-CoV-2 [19]): 0.4 µM

SMILES: CCCCC/C=C\C/C=C\CCCCCCCCOC(=O)[C@H](C)NP(=O)(OC[C@H]1O[C@@](C#N)(c2ccc3c(N)ncnn23)[C@H](O)[C@@H]1O)Oc1cccc2ccccc12 (stereo not given in full)
- half-life [1]: 271 min
- half-life [2]: 286 min
- half-life [20]: 13.6 min
- half-life [3]: 19.7 min
- half-life [21]: 3.44 min
- half-life [4]: 61.8 min

SMILES: C[C@H](NP(=O)(OC[C@H]1O[C@@](C#N)(c2ccc3c(N)ncnn23)[C@H](O)[C@@H]1O)Oc1cccc2ccccc12)C(=O)OCc1ccccc1 (stereo not given in full)
- half-life [1]: 55.8 min
- half-life [2]: 52.4 min
- half-life [3]: 1.05 min
- half-life [4]: 0.46 min

SMILES: CCCCCCCCCCCCOC(=O)[C@H](C)NP(=O)(OC[C@H]1O[C@@](C#N)(c2ccc3c(N)ncnn23)[C@H](O)[C@@H]1O)Oc1ccccc1 (stereo not given in full)
- half-life [1]: 71.2 min
- half-life [2]: 47.1 min
- half-life [3]: 4.29 min
- half-life [4]: 2.72 min
